# HTR1A agonist – agonists of human 5-HT1a serotonin receptor | AID 567 | CHO 5-HT1a Ga15 NFAT-bla reporter, FRET ratio; 0% basal, 100% maximal reference agonist | P08908 | activation, % at 10 µM | 65,000 tested, 0.56% active;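 active = activation above the screen-wide mean activation plus 3 SD, cut at about 19% in these data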;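 also: 0% = DMSO wells and 100% = 5-CT at EC100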
# HTR1E antagonist – blocks the human 5-HT1E serotonin receptor; 65,000 tested, 0.99% active; CHO 5-HT1E Ga15 NFAT-bla reporter, FRET, antagonist; inhibition, % at 6 µM;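 active = inhibition above a set limit, the mean inhibition across every tested compound plus 3 SD, cut at about 29% in these data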;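 also: signal is the 460 over 535 nm emission ratio of beta-lactamase substrate; 0% = agonist plus DMSO wells and 100% = wells without agonist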
# S1P3 agonist – activates the human S1P3 receptor; S1P3 NFAT-BLA reporter cells, agonism, FRET ratio; relative to 1 µM S1P, basal subtracted; activation, % at 4.5 µM; 60,000 tested, 0.1% active; AID 373;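 active = activation above the screen-wide mean plus 3 SD, cut at about 4.5% in these data, passing the limit was not always enough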
#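 material = human S1P3 NFAT-BLA reporter CHO cells | schedule = 4 h compound at 37 °C, 2 h substrate at RT | measured by = fluorescent BLA substrate, ex 405 nm, em 460/535 nm ratio | controls = 1 µM S1P reference | replication = primary once, confirmation triplicate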
# 5HT1E ag – 5-HT1E (human) receptor agonism; 65,000 tested, 0.69% active; CHO 5-HT1E Ga15 NFAT-bla reporter, FRET; 0% DMSO wells, 100% control agonist wells; activation, % at 6 µM; AID 574;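 active = activation above a set limit, the screen-wide mean activation plus 3 SD, cut at about 8.5% in these data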;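 also: 100% = positive control agonist at 1 µM giving full maximal response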
# S1P1 ag-PAM – S1P1 (human) agonism or agonism potentiation; activation, % at 9.5 µM; S1P1 CRE-bla cells, forskolin, beta-lactamase FRET, potentiator mode; S1P1 agonist co-added at EC20, 2 nM; 100% = saturating reference agonist, 0% = basal; 56,000 tested, 0.57% active; P21453;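 active = activation above a cutoff set at the mean activation of all tested compounds plus 3 SD, cut at about 54% in these data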;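 also: forskolin at 4 µM as EC80 and the EC20 agonist is SEW2871; 100% = SEW2871 at its EC100 plus forskolin at EC80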
# Target sequence (P21453 whole entry, looked up): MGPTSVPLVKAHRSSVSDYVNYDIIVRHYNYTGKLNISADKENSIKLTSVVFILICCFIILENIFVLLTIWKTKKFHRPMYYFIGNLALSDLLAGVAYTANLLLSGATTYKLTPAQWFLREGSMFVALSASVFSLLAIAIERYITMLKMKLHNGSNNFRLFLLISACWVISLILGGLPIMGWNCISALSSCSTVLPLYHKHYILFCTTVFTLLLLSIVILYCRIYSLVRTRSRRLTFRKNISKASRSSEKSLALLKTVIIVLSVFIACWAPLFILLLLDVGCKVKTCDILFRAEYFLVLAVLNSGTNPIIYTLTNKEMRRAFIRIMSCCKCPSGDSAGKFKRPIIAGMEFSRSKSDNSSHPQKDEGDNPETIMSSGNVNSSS
# 5HT1a antag – antagonists of human 5-HT1a serotonin receptor; P08908; CHO 5-HT1a Ga15 NFAT-bla reporter, antagonist mode; inhibition, % at 10 µM; 62,000 tested, 0.68% active;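 active = inhibition above the mean of all tested compounds plus 3 SD, cut at about 43% in these data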;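 also: receptor stimulated by 5-CT agonist at 100 nM near EC80; beta-lactamase reporter measured by ratiometric fluorescence of a cleavable substrate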
# * marks the source's active call; other numbers are inactive results; nt = no result shown. In the library only some 3% were active in any assay of this set; here they are far more common.
SMILES,HTR1A agonist,HTR1E antagonist,S1P3 agonist,5HT1E ag,S1P1 ag-PAM,5HT1a antag
COC(=O)C1CCN(C(=O)C(C)Oc2ccc(Cl)cc2Cl)CC1 (centres undefined),89.8*,3.2,nt,-2.2,nt,24.1
O=C(CSc1nc2ccccc2c(=O)n1CC1CCCO1)NCC1CCCO1 (centres undefined),0.2,-2.9,-0.2,0.0,-12.8,-1.4
COc1ccc(-c2cc(-c3cccs3)c(C#N)c(SCC(=O)NCc3ccco3)n2)cc1,3.0,31.6*,-1.3,-0.7,14.3,23.0
CCOC(=O)CSc1nnc([C@H](Cc2ccccc2)NC(=O)OC(C)(C)C)o1,-0.2,-9.4,0.0,0.4,-6.4,-17.2
O=c1c2ccccc2nc(SCc2cn3ccsc3n2)n1-c1ccccc1,1.0,37.6*,-0.2,0.5,-40.0,-1.2
CCOc1cc(-c2nnc(-c3ccco3)o2)cc(OCC)c1OCC,-2.4,4.1,-0.6,0.9,-17.6,-8.3
CCCC(=O)Nc1ccc(-c2nc3cc(C)ccc3o2)cc1,0.3,-5.8,-0.7,-0.2,70.5*,7.4
CC(C)[C@H](NC(=O)OC(C)(C)C)c1nnc(S(=O)(=O)Cc2c(F)cccc2Cl)o1,5.3,67.3*,-0.9,1.2,17.8,78.7*
COc1ccccc1N1CCN(C(=O)CSc2nc(C)c(Cc3ccccc3)c(=O)[nH]2)CC1,2.2,-2.6,-0.2,20.5*,-15.1,12.1
Cc1cc(=O)oc2cc(OCC(O)CN3CCc4ccccc4C3)ccc12 (centres undefined),3.4,-12.5,1.0,0.7,4.5,8.3
O=C(CSCSCC(=O)NCC1CCCO1)NCC1CCCO1 (centres undefined),2.2,-4.3,1.1,-0.1,13.9,-15.2
O=C(CN1C(=O)CSC1=O)Nc1ccccc1N1CCOCC1,-3.9,7.9,-0.8,10.3*,1.8,8.0
O=C(Nc1nc2ccccc2n1CCOc1ccccc1)c1ccco1,0.4,-0.1,0.0,0.0,9.2,47.5*
CCOc1cc(NC2CS(=O)(=O)CC2O)c(OCC)cc1NC(=O)c1ccccc1 (centres undefined),-2.6,2.5,-0.8,-0.1,2.4,0.1
Fc1ccccc1N1CCN(C(c2cccs2)c2nnnn2CCc2ccccc2)CC1 (centres undefined),-3.9,20.1,-0.8,-0.9,39.7,57.4*
O=C(O)C1(c2cccc(Cl)c2)CCC1,1.0,3.2,-0.6,1.1,-22.5,-10.3
CCn1cc(Br)c(C(=O)Nc2ccc(C(=O)OC(C)C)cc2)n1,0.2,-2.1,-0.4,0.1,17.1,-3.7
O=C(NC1CC2CCCC(C1)N2C(=O)NC1CCCCC1)c1ccc(F)cc1 (centres undefined),0.2,4.2,0.1,-2.6,-11.5,-12.1
COc1ccc(-c2nnc(-c3cccs3)o2)cc1OC,1.8,-3.5,0.1,1.9,-18.9,-10.7
COc1ccc(-c2csc(N(CC3CCCO3)C(=O)c3cccs3)n2)cc1 (centres undefined),0.9,5.0,-1.8,0.8,-3.7,14.8
CC1(C)CC(=O)C2=C(C1)N(c1cccc(O)c1)C1=C(C2)C(=O)CC(C)(C)C1,-0.1,30.0*,-1.1,1.1,8.5,19.9
CCCNC(=O)Nc1cc(C)on1,256.9*,5.0,-0.2,0.6,7.6,-5.6
Oc1ccc(-c2nnc(SCC3CCCCC3)o2)cc1,1.8,-15.0,2.9,0.6,113.0*,22.3
O=C(c1ccccc1F)N1CCN(CC2CC3C=CC2C3)CC1 (centres undefined),-2.9,0.5,-1.5,-0.6,2.2,14.8
O=C(OCCN1CCCCC1)c1cc2ccccc2o1,-0.3,4.0,nt,-0.2,nt,2.4
SMILES,HTR1A agonist,HTR1E antagonist,S1P3 agonist,5HT1E ag,S1P1 ag-PAM,5HT1a antag
Cc1nnc(SC(=O)N2c3ccccc3Sc3ccccc32)s1,-1.4,24.1,-0.5,0.1,115.1*,74.1*
COc1ccc(NC(=O)C(NS(=O)(=O)c2ccc3c(c2)CCCN3C(C)=O)C(C)C)c(OC)c1 (centres undefined),-3.9,-8.8,0.3,16.6*,-0.8,-5.4
O=C1N2c3ccccc3CCc3cccc(c32)C1(O)C(F)(F)F (centres undefined),6.8,29.0*,0.0,-0.7,-3.7,-20.6
O=C(CSc1nc2ccccc2o1)Nc1nc2ccccc2s1,-1.2,0.7,0.7,-0.9,-8.8,-5.1
COc1cccc(CNC(=O)CN(C)S(=O)(=O)c2cnc[nH]2)c1,-6.7,-6.2,-0.1,-0.6,-1.5,0.3
CCC(C)C1C(C#N)=C(N)Oc2n[nH]c(C)c21 (centres undefined),-0.7,39.0*,0.0,-0.5,29.0,14.5
CCN(CC)c1ccc2cc(-c3nc4ccccc4n3C)c(=O)oc2c1,16.5,81.8*,0.1,6.8,37.7,53.8*
Cc1ccc(-c2nnn(CC(=O)N(Cc3cccs3)C(C(=O)NC(C)(C)C)c3ccco3)n2)o1 (centres undefined),-2.4,-13.0,0.0,0.2,-47.6,-2.4
C=CCSc1nc(N)c2c(C)c(C)sc2n1,48.9*,4.3,-0.6,0.3,-31.1,-4.7
CCOC(=O)c1[nH]c(C)c(C(=O)OCCN2C(=O)c3ccccc3C2=O)c1C,1.7,37.4*,-0.9,-1.7,5.7,9.7
O=C(Nc1ccc(N2CCOCC2)cc1)Nc1ccc2nc(-c3ccco3)c(-c3ccco3)nc2c1,-0.5,67.3*,0.0,0.4,nt,40.2
CCCn1cnc2c(c1=O)c1nc3ccccc3nc1n2Cc1ccccc1OC,-1.0,7.1,-0.9,-1.1,-9.8,1.0
O=C(Nc1ccon1)c1csc2c1CCCC2,-1.5,-9.9,0.2,8.9*,-0.5,-18.5
COc1ccc(N2C(=O)C3CCCN3C2c2cccc(OC)c2OC)cc1 (centres undefined),101.5*,4.5,-0.7,0.1,-10.9,0.9
Cc1cc(C(=O)NC(C)C2CCCO2)cs1 (centres undefined),0.6,-0.3,-0.4,-0.8,10.4,0.7
Cc1cccc(N2CCN(C(=O)CCn3c(=O)[nH]c4ccccc4c3=O)CC2)c1C,2.3,-9.3,0.2,0.0,7.8,-18.0
Cc1csc(NC(=O)C(CC(C)C)NS(=O)(=O)c2ccc3c(c2)oc(=O)n3C)n1 (centres undefined),-1.1,4.0,-0.4,0.5,-11.3,-7.6
COc1cccc(N2CCN(C3OC(=O)c4ccccc43)CC2)c1 (centres undefined),-1.0,7.8,-0.5,23.3*,1.0,1.4
O=C(Nc1ccon1)c1csc2ccccc12,-7.8,-1.8,0.2,-0.6,-21.4,17.0
CCCCn1c(=N)n(CC(O)COc2ccc(C)cc2)c2ccccc21 (centres undefined),-2.8,-3.2,-1.7,-0.1,13.6,53.1*
CCOC(=O)/C=C/S(=O)(=O)c1ccc(NC(C)=O)cc1,-2.7,89.2*,-2.0,-1.3,151.7*,98.4*
O=S1(=O)C=C(Sc2nnc(-c3ccccc3)o2)c2ccccc21,-4.9,106.5*,-0.3,-1.5,107.0*,104.3*
